According to ChEMBL document CHEMBL4007449, “Novel multi-substituted benzyl acridone derivatives as survivin inhibitors for hepatocellular carcinoma treatment” (Eur J Med Chem, 2017):

Tests used:
HepG2 = assay: Antiproliferative activity against human HepG2 cells after 48 hrs by MTT assay; type: functional, cell-based; details: HepG2, 48 h
How it was run: (§1)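 Cells grown in DMEM with 10% FBS at 37 °C, 5% CO2; seeded at 6 × 10^3 cells/well, allowed to attach 12 h, then exposed to compound at final 50, 25, 10, 1 and 0.1 µM for 48 h. MTT (5 mg/mL) added for 4 h, formazan dissolved in DMSO, absorbance read at 490 nm; IC50 taken from the resulting curve.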

MCF7 = assay: Antiproliferative activity against human MCF7 cells after 48 hrs by MTT assay; type: functional, cell-based; details: MCF7, 48 h; how it was run: as §1
[1] = Antiproliferative activity against human QGY7701 cells after 48 hrs by MTT assay; type: cell-based; details: QGY7701, 48 h; how it was run: as §1

Row | IC50 (HepG2) [µM] | IC50 (MCF7) [µM] | SMILES | IC50 [1] [µM]
1 | 5.68 | 13.4 | COc1ccc(CNc2ccc(C(=O)NCCCN(C)C)c3[nH]c4c(N)cccc4c(=O)c23)cc1 | –
2 | 10.8 | 9.97 | COc1ccc(CNc2ccc(C(=O)NCCCN(C)C)c3[nH]c4c(OC)cccc4c(=O)c23)cc1 | –
3 | 7 | 5.73 | COc1cc(CNc2ccc(C(=O)NCCN(C)C)c3[nH]c4c([N+](=O)[O-])cccc4c(=O)c23)cc(OC)c1OC | –
4 | > 50 | > 50 | Cc1cccc2c(=O)c3c(Cl)ccc(C(=O)NCCN(C)C)c3[nH]c12 | –
5 | 12.3 | 14.8 | COc1cccc2c(=O)c3c(NN)ccc(C(=O)NCCCN(C)C)c3[nH]c12 | –
6 | 2.43 | 2.92 | CN(C)CCCNC(=O)c1ccc(NCc2ccccc2)c2c(=O)c3cccc([N+](=O)[O-])c3[nH]c12 | 3.97
7 | 7.99 | 5.48 | Cc1cccc2c(=O)c3c(NCc4ccccc4)ccc(C(=O)NCCN(C)C)c3[nH]c12 | –
8 | 8.61 | 5.09 | COc1cccc(CNc2ccc(C(=O)NCCN(C)C)c3[nH]c4c([N+](=O)[O-])cccc4c(=O)c23)c1 | –
9 | 9.59 | 5.61 | CN(C)CCNC(=O)c1ccc(NCc2ccccc2)c2c(=O)c3cccc([N+](=O)[O-])c3[nH]c12 | –
10 | 28.6 | 3.54 | CN(C)CCNC(=O)c1ccc(N(C)C)c2c(=O)c3cccc([N+](=O)[O-])c3[nH]c12 | –
11 | 2.82 | 3.65 | COc1cccc(CNc2ccc(C(=O)NCCN(C)C)c3[nH]c4c(C)cccc4c(=O)c23)c1 | 3.12
12 | 36.8 | 9.29 | CN(C)CCCNC(=O)c1ccc(N(C)C)c2c(=O)c3cccc([N+](=O)[O-])c3[nH]c12 | –
13 | 5.94 | 4.12 | COc1ccc(CNc2ccc(C(=O)NCCCN(C)C)c3[nH]c4c(C)cccc4c(=O)c23)cc1 | –
14 | > 50 | > 50 | COCCNC(=O)c1ccc(NCc2cc(OC)c(OC)c(OC)c2)c2c(=O)c3cccc(C)c3[nH]c12 | –
15 | > 50 | > 50 | COc1cc(CNc2ccc(C(=O)NCCN(C)C)c3[nH]c4c(OC)cccc4c(=O)c23)cc(OC)c1OC | –
16 | 4.96 | 5.06 | COc1cc(CNc2ccc(C(=O)NCCN(C)C)c3[nH]c4c(C)cccc4c(=O)c23)cc(OC)c1OC | –
17 | 17.5 | 17.5 | COc1ccc(CNc2ccc(C(=O)NCCN(C)C)c3[nH]c4c(Cl)cc(Cl)cc4c(=O)c23)cc1 | –
18 | > 50 | > 50 | COCCNC(=O)c1ccc(NCc2ccc(OC)cc2)c2c(=O)c3cccc(C)c3[nH]c12 | –
19 | 17.2 | > 50 | COCCNC(=O)c1ccc(NCc2ccccc2)c2c(=O)c3cccc(C)c3[nH]c12 | –
20 | > 50 | > 50 | COCCNC(=O)c1ccc(NCc2cccc(OC)c2)c2c(=O)c3cccc(C)c3[nH]c12 | –
21 | 4.5 | 1.05 | COc1ccc(CNc2ccc(C(=O)NCCN(C)C)c3[nH]c4c([N+](=O)[O-])cccc4c(=O)c23)cc1 | –
22 | 5.5 | 13.7 | COc1cccc2c(=O)c3c(NCc4ccccc4)ccc(C(=O)NCCN(C)C)c3[nH]c12 | –
23 | 24.7 | 18.5 | COc1cccc2c(=O)c3c(Cl)ccc(C(=O)NCCN(C)C)c3[nH]c12 | –
24 | 14.5 | 2.28 | CN(C)CCNC(=O)c1ccc(Cl)c2c(=O)c3cccc([N+](=O)[O-])c3[nH]c12 | –
25 | 8.85 | 13 | Cc1cccc2c(=O)c3c(NN)ccc(C(=O)NCCN(C)C)c3[nH]c12 | –
26 | 5.15 | 6.13 | COc1ccc(CNc2ccc(C(=O)NCCN(C)C)c3[nH]c4c(OC)cccc4c(=O)c23)cc1 | –
27 | > 50 | > 50 | COCCNC(=O)c1ccc(NCc2ccc(C(F)(F)F)cc2)c2c(=O)c3cccc(C)c3[nH]c12 | –
28 | 5.78 | 4.69 | CCc1ccc(CNc2ccc(C(=O)NCCCN(C)C)c3[nH]c4c([N+](=O)[O-])cccc4c(=O)c23)cc1 | –
